# Screens as filed in PubChem BioAssay.
# Only some compounds are listed: those with a hit (about 2.1% of all), similar ones and a draw of the others.
# Arbovirus anti: antivirals against arbovirus infection, primary screen, cell-based, full library, 10K replicate subset | inhibition, % at 10 µM | 200,000 compounds, 0.37% hits | AID 1251, 2008 | arbovirus infection cell-based antiviral screen; in the data active = inhibition above about 30%
# Autophagy HCS: autophagy modulators in MEF cells, primary screen, imaging, high-content, MEF GFP-LC3 | MEF GFP-LC3 puncta imaging; test concentration mostly 10 µM | calls only at 10 µM (by protocol) | 190,000 compounds, 0.98% hits | AID 463193, 2010;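 active = percentage of spot-positive cells more than 3 SD above its plate mean, without a fluorescence outlier flag or 80% toxicity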;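 note: spot-positive cell cutoff set from DMSO-treated cells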
# ABCB1 block: ABCB1 efflux pump inhibitors, primary screen, cell-based, multiplex, flow cytometry, ABCG2 counter-screen; ATP-dependent translocase ABCB1 (Homo sapiens), P08183; inhibition, % at 6.6 µM; 190,000 compounds, 0.067% hits; CCRF-Adr cells, JC-1 efflux; in the data active = inhibition above about 40%;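 note: 0% = vehicle and 100% = reference inhibitor; higher value means more JC-1 retained so stronger ABCB1 efflux block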
# ABCG2 block: ABCG2 efflux pump inhibitors, primary screen, multiplex with ABCB1, IgMXP3 cells, flow cytometry; Broad substrate specificity ATP-binding cassette transporter ABCG2 (Homo sapiens), Q9UNQ0; JC-1 efflux; inhibition, % at 6.6 µM; 190,000 compounds, 0.1% hits; AID 1325, 2008;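 active = inhibition above 80%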;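 note: 0% = DMSO and 100% = nicardipine control wells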
#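 Assay system – ABCG2 IgMXP3 and barcoded ABCB1 CCRF-Adr cell mix · Input – 3 million cells/mL in well · Reagent – JC-1 fluorescent substrate · Compound – single test compound dose, 6.6 µM final · Timing – 10 min exposure at 25 °C with rotation, no wash · Detection – flow cytometry of retained JC-1 fluorescence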
# MT stabilize HCS: microtubule stabilizers in HeLa cells, primary screen, imaging, high-content imaging; HeLa tubulin immunostaining HCS, 24 h; share of cells brighter than vehicle mean+2SD; % tubulin-high responders, % at 10 µM; 200,000 compounds, 0.83% hits;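 active = plate Z-score above 3 for both tubulin-high and condensed-nucleus cell shares, with cell loss under 80%, at 10 µM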;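 note: anti alpha tubulin signal scored within the nucleus-defined area of each cell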
# b-catenin transl: modulators of beta-catenin nuclear translocation, primary screen, imaging, HeLa cells, immunofluorescence, high-content; nuclear translocation activity, % at 5 µM; 190,000 compounds, 0.3% hits; AID 1665, 2009;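 active = nuclear translocation activity above 50% at 5 µM, with a well cell count of 50 or more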;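 note: per-cell ratio of nuclear to cytoplasmic median beta-catenin stain intensity; plate controls were DMSO negative control for no effect and GSK-3 inhibitor IX positive control for full effect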
#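 test system = HeLa cells, endogenous beta-catenin | dosing = single 5 µM dose plus 0.02–20 µM confirmation series | times = compound treatment 24 h, 37°C, 5% CO2 | technique = beta-catenin immunofluorescence imaging with DAPI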
# * hit, by the source's call; i = inactive; . = no result shown; + = active, no number.
SMILES,Arbovirus anti,Autophagy HCS,ABCB1 block,ABCG2 block,MT stabilize HCS,b-catenin transl
CCCCCCOC(=O)C(C#N)c1nc2ccccc2nc1N1CCN(CC)CC1 (stereo not given),-10,+,4,5,2,-1
COc1ccc2c(c1)sc(N)[n+]2Cc1cc(C)cc2cccnc12,-23,i,0,0,15*,114*
O=C(C1=C[C@@H](c2ccccc2)C[C@@H](OCc2ccc(CO)cc2)O1)N1CCN(Cc2ccc3c(c2)OCO3)CC1,-14,i,3,4,13*,14
CCOC(=O)/C=c1\s/c(=C\c2ccc3cc(OC)ccc3c2)c(=O)n1CC(=O)NCc1ccc2c(c1)OCO2,-13,+,-1,-7,2,1
COc1ccc(N(C2CSC2)S(=O)(=O)c2ccccc2)cc1,-2,i,0,1,3,-4
c1ccc(CNc2nc(N3CCOCC3)nc(N3CCOCC3)n2)cc1,7,i,0,7,4,.
Cc1cccc(OCCN2CSC(=S)N(C)C2)c1,-40,+,0,-1,8,1
COc1ccc2nc(N3C(=O)CC(Cc4ccc(Cl)cc4)C3=O)sc2c1 (stereo not given),28,i,0,0,1,-3
CCCCCCCC(=O)Nc1ccc(C(=O)N/N=C/c2cccc([N+](=O)[O-])c2)cc1,-32,+,0,1,5,0
O=C(NC(=S)Nc1cccc(Cl)c1N1CCOCC1)c1cccs1,1,i,0,11,2,-3
Brc1ccc(-c2csc(/N=C/N3CCCC3)n2)cc1,-6,i,1,15,3,-1
O=c1c2c3nc4ccccc4nc3n(-c3ccc4c(c3)OCCO4)c2ncn1C1CCCC1,.,.,.,.,.,-4
Cc1cc(NC(=O)CSc2nc3ccsc3c(=O)n2CCCCC(=O)O)no1,-1,i,0,1,4,.
O=C(CSc1nc2ccccc2c2nc3ccccc3n12)NCc1ccco1,-2,i,0,0,3,3
C/C(=N\NC(=O)c1cc(C(C)C)[nH]n1)c1ccco1,2,+,1,15,5,-2
CCOC(=O)c1ccc(NC(=S)N2CCSC2c2c(F)cc(F)cc2F)cc1 (stereo not given),41*,i,-1,44,6,-2
COc1cc(C(=O)N/N=C/c2sccc2C)cc(OC)c1OC,-11,+,1,4,12*,85*
Cc1cccc(N=C2NC(=O)/C(=C3/C(=O)N(C)c4ccccc43)S2)c1C,43*,i,1,3,3,1
COc1cc(C2C(C#N)=C(N)Oc3cc(N(C)C)ccc32)cc2c1OCO2 (stereo not given),-19,i,1,2,14*,80*
CCN(CC)c1ccc(/C=N/NC(=O)c2ccc(Br)o2)cc1,-22,i,1,14,33*,.
CCOCCCNC(=O)/C(C#N)=C/c1cc(OC)c(O)c([N+](=O)[O-])c1,-26,i,0,2,24*,1
COc1cc2nc(NCCCN3CCN(C)CC3)n3nc(-c4ccccc4)nc3c2cc1OC,-22,+,5,25,2,.
O=[N+]([O-])c1ccc(Oc2cccc3cccnc23)c([N+](=O)[O-])c1,8,i,2,6,7,3
CCOc1ccc(C)cc1-n1nc2ccccc2n1,-3,i,1,9,2,1
Cc1nn(C)c(C)c1N1C(=O)c2cccc3c(N)ccc(c23)C1=O,6,i,1,7,3,.
SMILES,Arbovirus anti,Autophagy HCS,ABCB1 block,ABCG2 block,MT stabilize HCS,b-catenin transl
CCn1c(Cc2ccccc2)nnc1SCC(=O)Nc1nnc(-c2ccccc2)s1,1,i,0,24,3,-1
O=C(Oc1ccc(-c2nnco2)cc1)N1CCOCC1,-2,i,0,3,2,0
O=C(c1ccc2c(c1)OCO2)N1CCC2(CC1)Oc1ccc(F)cc1C(=O)C21CC(c2ccc(Cl)cc2)=NO1 (stereo not given),.,.,.,.,.,-1
CCOC(=O)c1cnc(SC)nc1Oc1cccc(NS(=O)(=O)c2ccc(Cl)cc2)c1,-21,i,1,10,32*,-2
COC(=O)c1cc(C(=O)N2CCN(c3cccc(C)c3C)CC2)cc([N+](=O)[O-])c1,-14,i,1,5,15*,91*
COc1cccc(/C=N/NC(=S)Nc2cccc(S(=O)(=O)N(C)C)c2)c1,.,.,.,.,.,-1
CCOC(=O)N1CCN(Cc2nc(-c3ccc(Cl)cc3)no2)CC1,25,i,1,10,3,0
COc1ccc2[nH]c(C)cc(=O)c2c1,6,i,0,0,3,1
CCn1c2ccccc2c2cc(NC(=O)c3cccc([N+](=O)[O-])c3C)ccc21,-19,i,-4,1,14*,-2
O=C(N/N=C/c1cccs1)C1CC(=O)N(c2ccccc2)C1 (stereo not given),-2,i,1,7,1,8
CC1(c2ccc(Cl)cc2Cl)OCC(Cn2ccnc2)O1 (stereo not given),-24,i,0,0,36*,2
CCn1c2ccccc2c2cc(/C=N/NC(=O)c3cc(O)cc(O)c3)ccc21,-13,i,-1,-1,3,0
COc1cc(C2C3=C(CCCC3=O)Nc3ccc4ncccc4c32)ccc1O (stereo not given),-7,i,1,9,33*,0
CCn1c(=O)cc(SCC(=O)Nc2ccc(C)cn2)c2ccccc21,-12,+,2,2,4,-1
O=C(NC1CCCCC1)c1cnn2c(C(F)(F)F)cc(-c3ccco3)nc12,-12,i,1,6,3,-3
CCCCC(CCCC)=N/N=C/c1c(O)n(CC)c2cc(C3=NNC(=O)CC3)ccc12,-5,+,0,2,3,3
COc1cc(S(=O)(=O)N2CCN=C2c2ccccc2)ccc1F,-19,i,0,0,44*,.
O=C(/C=C/c1ccco1)Nc1cc(Cl)ccc1C(=O)O,42*,i,-4,-6,2,0
CCn1c(=O)cc(SCC(=O)NCc2cccnc2)c2ccccc21,-4,i,-2,0,2,0
